Experimental data taken from ChEMBL document CHEMBL1212780, “Anti-Clostridium difficile potential of tetramic acid derivatives from Pseudomonas aeruginosa quorum-sensing autoinducers” (Antimicrob Agents Chemother, 2010).
The source made the active and inactive calls. No cut-off for these calls is given here.

Columns and labels:
Clostridioides difficile [1] = assay: Drug uptake in Clostridium difficile assessed as dansylated compound accumulation at cell surface by electron microscopy; format: ADME, organism-based
Summary of the method: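 Bacteria treated with dansyl-labelled compound, fixed in 0.5% glutaraldehyde/2% paraformaldehyde at 4°C for 1 h without osmium, and embedded in Unicryl. Ultrathin sections blocked in 1.5% BSA, then rabbit anti-dansyl (1:100, 2 h, room temperature) and 10-nm gold anti-rabbit IgG (1:20, 30 min). Nonimmune serum used as negative control.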

Clostridioides difficile [2] = assay: Antibacterial activity against Clostridium difficile assessed induction of bacteriolysis at 50 uM after 26 hrs; format: functional, organism-based
Summary of the method: (§1)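 Anaerobic cultures in supplemented BHI were incubated with compound (30 or 50 μM depending on compound) for 26 h at 37°C. OD600 was read at each time point to follow growth and lysis, compared with an untreated control.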

Clostridioides difficile [3] = assay: Antibacterial activity against Clostridium difficile assessed as inhibition of bacterial viability at 3 to 50 uM after 24 hrs; format: functional, organism-based
Summary of the method: (§2)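 Cultured anaerobically for 24 h at 37°C in supplemented BHI broth with a range of compound concentrations. Survivors counted by plating 10-fold serial dilutions. Detection limit 2 log CFU/ml. Compared against bacteria grown without compound.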

Clostridioides difficile [4] = assay: Antibacterial activity against Clostridium difficile 2 assessed as inhibition of bacterial viability at 50 uM after 24 hrs; format: functional, organism-based
Summary of the method: (§3)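 C. difficile clinical isolates from pseudomembranous colitis patients, grown anaerobically at 37°C in BHI broth with 1% yeast extract and 0.1% L-cysteine. Cultured 24 h with compound, then viable counts taken by plating serial 10-fold dilutions on Mueller-Hinton agar with 5% sheep blood. n = 3. Detection limit 2 log CFU/ml.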

Clostridioides difficile [5] = assay: Antibacterial activity against Clostridium difficile 4 assessed as inhibition of bacterial viability at 50 uM after 24 hrs; format: functional, organism-based; summary of the method: as §3
Clostridioides difficile [6] = assay: Antibacterial activity against Clostridium difficile 3 assessed as inhibition of bacterial viability at 50 uM after 24 hrs; format: functional, organism-based; summary of the method: as §3
Clostridioides difficile [7] = assay: Antibacterial activity against Clostridium difficile 1 assessed as inhibition of bacterial viability at 50 uM after 24 hrs; format: functional, organism-based; summary of the method: as §3
Clostridioides difficile [8] = assay: Antibacterial activity against Clostridium difficile assessed as induction of changes in cell surface structures by electron microscopy; format: functional, organism-based
Summary of the method: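 Postfixed 1 h in 1% OsO4, ethanol-dehydrated and Epon-embedded. Surface structure of treated cells compared with control cells.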

Clostridioides difficile [9] = assay: Induction of lipid membranes composition changes in Clostridium difficile by NMR spectroscopy; format: functional, organism-based
Clostridioides difficile [10] = assay: Antibacterial activity against Clostridium difficile assessed induction of bacteriolysis at 30 uM after 26 hrs; format: functional, organism-based; summary of the method: as §1
Clostridioides difficile [11] = assay: Antibacterial activity against Clostridium difficile assessed as induction of morphological changes at 50 uM after 30 mins by Gram staining; format: functional, organism-based
Summary of the method: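 Bacteria grown 24 h at 37°C, pelleted at 5,000 rpm for 5 min, then exposed to compound at 50 μM for the stated time. Gram-stained and examined by light microscopy, compared with untreated cells.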

Clostridioides difficile [12] = assay: Antibacterial activity against Clostridium difficile 4 assessed as inhibition of bacterial viability after 24 hrs; format: functional, organism-based
Summary of the method: (§4)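 Four clinical isolates from pseudomembranous colitis patients, grown anaerobically at 37°C in BHI broth with 1% yeast extract and 0.1% L-cysteine. Broth cultures exposed 24 h to a range of compound concentrations (autoinducers at 50 μM). Viable counts made by plating 10-fold serial dilutions on sheep-blood Mueller-Hinton agar; n = 3.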

Clostridioides difficile [13] = assay: Antibacterial activity against Clostridium difficile 3 assessed as inhibition of bacterial viability after 24 hrs; format: functional, organism-based; summary of the method: as §4
Clostridioides difficile [14] = assay: Antibacterial activity against Clostridium difficile 1 assessed as inhibition of bacterial viability after 24 hrs; format: functional, organism-based; summary of the method: as §4
Clostridioides difficile [15] = assay: Antibacterial activity against Clostridium difficile 2 assessed as inhibition of bacterial viability after 24 hrs; format: functional, organism-based; summary of the method: as §4
Clostridioides difficile [16] = assay: Antibacterial activity against Clostridium difficile assessed as inhibition of bacterial viability at 10 uM after 24 hrs relative to untreated control; format: functional; summary of the method: as §2

How did the Drug uptake (Clostridioides difficile [1]) turn out when CCCCCCCCC/C(O)=C1/C(=O)N[C@H](CCO)C1=O was run?
The Drug uptake was “Active”.

What about the Activity (Clostridioides difficile [2]) of the same molecule?
The Activity was “Active”.

And the inhibition (Clostridioides difficile [3])?
The inhibition was “Active”.

What does the source list for CCCCCCCCCC(=O)CC(=O)N[C@H]1CCOC1=O?
inhibition (Clostridioides difficile [4]): inactive; inhibition (Clostridioides difficile [5]): inactive; inhibition (Clostridioides difficile [6]): inactive; inhibition (Clostridioides difficile [7]): inactive; Activity (Clostridioides difficile [8]): inactive; Activity (Clostridioides difficile [9]): inactive

With CCCCCCCCC/C(O)=C1\C(=O)CN(C)C1=O as the molecule, how does the Activity (Clostridioides difficile [10]) read?
The Activity was “Active”.

And the inhibition (Clostridioides difficile [3])?
The inhibition was “Active”.

What does the source list for CCCCCCCCC/C(O)=C1/C(=O)N[C@@H](CCO)C1=O?
Activity (Clostridioides difficile [11]): Active; inhibition (Clostridioides difficile [12]): Dose-dependent effect; Drug uptake (Clostridioides difficile [1]): Active; inhibition (Clostridioides difficile [13]): Dose-dependent effect; inhibition (Clostridioides difficile [14]): Dose-dependent effect; Activity (Clostridioides difficile [2]): Active; Activity (Clostridioides difficile [8]): Active; Activity (Clostridioides difficile [9]): Active; inhibition (Clostridioides difficile [15]): Dose-dependent effect

What does the source list for CCCCCCCCC/C(O)=C1\C(=O)CNC1=O?
Activity (Clostridioides difficile [10]): Active; fold change (FC) (Clostridioides difficile [16]): 100000; inhibition (Clostridioides difficile [3]): Active

Which inhibition (Clostridioides difficile [3]) does the source give for CCC/C(O)=C1/C(=O)N[C@@H](CCO)C1=O here?
The inhibition was “Active”.

For CCCCCCCCC/C(OC)=C1/C(=O)N[C@@H](CCO)C1=O, which inhibition (Clostridioides difficile [3]) is on record?
The inhibition was “Active”.

CCCCCCCCC/C(O)=C1/C(=O)N[C@@H](C)C1=O was tested. Which Drug uptake (Clostridioides difficile [1]) did it give?
The Drug uptake was “Active”.

And the Activity (Clostridioides difficile [2])?
The Activity was “Active”.

And the inhibition (Clostridioides difficile [3])?
The inhibition was “Active”.

With CCCC(=O)N[C@H]1CCOC1=O as the molecule, how does the inhibition (Clostridioides difficile [4]) read?
The inhibition was “inactive”.

What about the inhibition (Clostridioides difficile [5]) of the same molecule?
The inhibition was “inactive”.

And the inhibition (Clostridioides difficile [6])?
Its inhibition is “inactive”.

What about the inhibition (Clostridioides difficile [7]) of the same molecule?
Its inhibition is “inactive”.
